The record followed here is ChEMBL document CHEMBL1131129, “Geometrically and conformationally restrained cinnamoyl compounds as inhibitors of HIV-1 integrase: synthesis, biological evaluation, and molecular modeling” (J Med Chem, 1998).

The test system of test [1] is KB. Briefly: Compound concentration required to reduce the exponential growth of KB cells by 50%. The format is functional. The settings on record: Homo sapiens.
The target in test [2] is T1, Human immunodeficiency virus type 1 integrase (Human immunodeficiency virus 1, UniProt Q7ZJM1). Briefly: (§1) Compound concentration required to reduce HIV-1 Integrase 3'-processing activity by 50%.
T1 sequence (Q7ZJM1 whole entry): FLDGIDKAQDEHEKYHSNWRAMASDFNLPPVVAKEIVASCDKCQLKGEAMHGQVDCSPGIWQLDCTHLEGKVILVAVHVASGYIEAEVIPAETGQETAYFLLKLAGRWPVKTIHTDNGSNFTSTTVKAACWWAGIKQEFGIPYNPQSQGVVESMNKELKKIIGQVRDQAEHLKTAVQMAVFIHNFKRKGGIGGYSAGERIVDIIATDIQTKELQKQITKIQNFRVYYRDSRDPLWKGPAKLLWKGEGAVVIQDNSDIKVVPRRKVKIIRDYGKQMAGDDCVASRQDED
For test [3], the species on record is Homo sapiens. Briefly: Fold increase in protein-linked DNA breaks (PLDB) with respect to untreated controls. The format is functional. Summed up:
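KB cells labeled with [14C]thymidine (0.75 μCi/mL) for 48 h, trypsinized, resuspended at 3×10^5/mL, preincubated 1 h at 37 °C. […] Protein-linked DNA breaks quantified by K-SDS coprecipitation after SDS lysis, needle shearing, 65 °C incubation and 100 mM KCl precipitation. Expressed relative to untreated controls.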

The subject of test [4] is MT4. Kind of test: Compound concentration required to reduce the exponential growth of MT-4 cells by 50%. The format is functional. As to conditions: Homo sapiens. Put shortly: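 Lymphoid MT-4 cells in suspension culture, grown at 37 °C under 5% CO2 in RPMI 1640 with 10% FCS, penicillin G and streptomycin, and checked for mycoplasma. Compounds were dissolved in DMSO as a 200 mM stock, then diluted. Cytotoxicity was read as viability of mock-infected cells by MTT. The CC50 is the concentration reducing exponential cell growth by 50%.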

Test [5] deals with T1, Human immunodeficiency virus type 1 integrase. Described as §1. Put shortly: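 His-tagged HIV-1 IN expressed in E. coli BL21(DE3), Ni-purified with 5 mM CHAPS. Released GT dinucleotide recovered by DEAE filtration and counted. Mean of three independent determinations.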
This is another data set of the same source.

Bounds are passed on as bounds.

In the case of `O=C(/C=C/c1ccc(O)c(O)c1)c1cccc(C(=O)/C=C/c2ccc(O)c(O)c2)c1`, the CC50 (as a rule, the concentration that lowers cell viability or growth by half) in test [1] came out at 5.8 µM; in test [4], 5 µM. In addition, in test [2] (read-out: IC50), the IC50 (as a rule, the point on the concentration scale where inhibition reaches its midpoint) is 0.8 µM. The compound further displayed a Fold increase in test [3] of 1.2.

Regarding `O=C(/C=C/c1ccc(O)cc1)c1cccc(C(=O)/C=C/c2ccc(O)cc2)c1`, the values for the CC50 in test [1] and in test [4] were 22 µM and 35 µM, respectively. Besides, the IC50 in test [2] (read-out: IC50) was 30 µM. This compound registered a Fold increase in test [3] of 1.2.

Turning to `O=C(/C=C/c1ccc(O)c(O)c1)c1ccc(O)cc1`, the half-maximal cytotoxic concentration (CC50) in test [1] was found to be 5.9 µM; in test [4] it was 4.4 µM. Further, the IC50 in test [2] (read-out: IC50) stood at 1.3 µM. The same compound registered a Fold increase in test [3] of 1.6.

Take `O=C1/C(=C/c2ccc(O)c(O)c2)CSC/C1=C\c1ccc(O)c(O)c1`: the figures for the 50% cytotoxic concentration (CC50) in test [1] and in test [4] were 3.9 µM and 4 µM, respectively. Also, the IC50 in test [2] (read-out: IC50) turned out to be 0.2 µM. The compound also registered a Fold increase in test [3] of 1.1.

As for `O=C1/C(=C/c2ccc(O)c(O)c2)Cc2ccccc21`, the results for the CC50 in test [1] and in test [4] were 9.2 µM and 5.5 µM, respectively. The compound further had a Fold increase in test [3] of 5.1. The compound also came in with a half-maximal inhibitory concentration (IC50) in test [5] of 86 µM.

For `O=C(/C=C(O)/C=C/c1ccc(O)c(O)c1)/C=C/c1ccc(O)c(O)c1`, the half-maximal cytotoxic concentration (CC50) came out at 4.1 µM in test [1] and 17 µM in test [4]. Also, in test [2] (read-out: IC50), the IC50 turned out to be 0.7 µM. Also, the Fold increase in test [3] is 1.1.

Take `O=C1/C(=C/c2ccc(O)c(O)c2)CNC/C1=C\c1ccc(O)c(O)c1`: the results for the CC50 in test [1] and in test [4] were 32 µM and 21 µM, respectively. The IC50 in test [2] (read-out: IC50) was found to be 0.2 µM. Also, the Fold increase in test [3] turned out to be 1.4.

Consider `O=C(/C=C/c1ccc(O)c(O)c1)CCc1ccccc1`, for which the CC50 in test [1] was determined as 30 µM; in test [4] it was 15 µM. In addition, in test [2] (read-out: IC50), the IC50 is greater than 100 µM. This compound displayed a Fold increase in test [3] of 1.

On to `O=C1/C(=C/c2ccc(O)c(O)c2)CCC/C1=C\c1ccc(O)c(O)c1`, for which the values for the CC50 in test [1] and in test [4] were 8.9 µM and 7.4 µM, respectively. Also, in test [2] (read-out: IC50), the 50% inhibitory concentration (IC50) came out at 0.9 µM. Further, the Fold increase in test [3] is 1.4.

For `COc1cc(/C=C/C(=O)/C=C/c2ccc(O)c(OC)c2)ccc1O`, the figures for the CC50 in test [1] and in test [4] were 8.5 µM and 1.4 µM, respectively. For the same compound, the IC50 in test [2] (read-out: IC50) turned out to be 37 µM. Further, the Fold increase in test [3] turned out to be 1.2.

`CC[C@@]1(O)C(=O)OCc2c1cc1n(c2=O)Cc2cc3ccccc3nc2-1` [CAMPTOTHECIN]: the figures for the CC50 in test [1] and in test [4] were 0.006 µM and 0.01 µM, respectively. For the same compound, the IC50 in test [2] (read-out: IC50) is greater than 100 µM. Moreover, the Fold increase in test [3] came to 3.5.

Consider `O=C(/C=C/c1ccc(O)cc1)c1ccc(O)cc1O` [ISOLIQUIRITIGENIN], for which the cytotoxic concentration (CC50) amounted to 12 µM in test [1] and 7.4 µM in test [4]. The half-inhibitory concentration (IC50) in test [2] (read-out: IC50) was greater than 100 µM. The compound further came in with a Fold increase in test [3] of 1.7.

`Nc1nc[nH]n1` [AMITROLE]: the cytotoxic concentration (CC50) in test [1] and in test [4] was 100 µM throughout. Moreover, the half-maximal inhibitory concentration (IC50) in test [2] was found to be 0.17 µg/mL. The compound also registered a Fold increase in test [3] of 1.1.

Take `COc1ccc(/C=C/C(=O)/C=C(O)/C=C/c2ccc(OC)c(OC)c2)cc1OC`: the figures for the cytotoxic concentration (CC50) in test [1] and in test [4] were 2 µM and 4.1 µM, respectively. In test [2] (read-out: IC50), the IC50 is greater than 100 µM. In test [3], this compound showed a Fold increase of 1.4.

With `COc1cc([C@@H]2c3cc4c(cc3[C@@H](O[C@@H]3O[C@@H]5CO[C@@H](C)O[C@H]5[C@H](O)[C@H]3O)[C@H]3COC(=O)[C@H]23)OCO4)cc(OC)c1O` [ETOPOSIDE], the cytotoxic concentration (CC50) in test [1] is 0.1 µM; in test [4] it was 0.08 µM.

Regarding `O=C(/C=C/c1ccc(O)c(O)c1)c1ccccc1`, the half-maximal cytotoxic concentration (CC50) in test [1] stood at 3.1 µM; in test [4], 1.7 µM. In test [2] (read-out: IC50), the IC50 was 2.3 µM. Besides, the Fold increase in test [3] worked out at 1.3.

For `O=C(/C=C(O)/C=C/c1ccccc1)/C=C/c1ccccc1`, the CC50 came to 29 µM in test [1] and 41 µM in test [4]. The 50% inhibitory concentration (IC50) in test [2] (read-out: IC50) is greater than 100 µM. This compound displayed a Fold increase in test [3] of 0.8.

Take `COc1cc(/C=C2\CCC/C(=C\c3ccc(O)c(OC)c3)C2=O)ccc1O` [CYCLOVALONE]: the results for the CC50 in test [1] and in test [4] were 6.7 µM and 2.4 µM, respectively. In test [2] (read-out: IC50), the half-maximal inhibitory concentration (IC50) was greater than 100 µM. The compound also came in with a Fold increase in test [3] of 1.8.

Turning to `COc1cc(/C=C/C(=O)CC(=O)/C=C/c2ccc(O)c(OC)c2)ccc1O` [CURCUMIN], the CC50 in test [1] amounted to 16 µM; in test [4], 7.4 µM. For the same compound, in test [2] (read-out: IC50), the IC50 was found to be 30 µM. The Fold increase in test [3] was found to be 1.

For `O=C(/C=C/c1ccc(O)cc1)CC(=O)/C=C/c1ccc(O)cc1` [BISDEMETHOXYCURCUMIN], the CC50 in test [1] was determined as 8.5 µM; in test [4], 13 µM. Besides, the IC50 in test [2] (read-out: IC50) was greater than 100 µM. The same compound had a Fold increase in test [3] of 0.9.

Take `O=C(/C=C/c1ccc(O)c(O)c1)/C=C/c1ccc(O)c(O)c1`: the CC50 turned out to be 21 µM in test [1] and 38 µM in test [4]. In addition, the IC50 in test [2] (read-out: IC50) amounted to 0.6 µM. The Fold increase in test [3] was determined as 1.1.

For the compound `O=C(/C=C/c1ccc(O)c(O)c1)c1ccc(O)cc1O` [BUTEIN], the CC50 worked out at 9.1 µM in test [1] and 5.3 µM in test [4]. Moreover, the concentration for half-maximal inhibition (IC50) in test [2] (read-out: IC50) amounted to 20 µM. Further, the Fold increase in test [3] was found to be 2.2.

`COc1ccc(/C=C/C(=O)/C=C/c2ccc(OC)c(OC)c2)cc1OC`: the CC50 came to 6.7 µM in test [1] and 4.1 µM in test [4]. Moreover, in test [2] (read-out: IC50), the IC50 is greater than 100 µM. In test [3], this compound gave a Fold increase of 1.1.

On to `O=C1/C(=C/c2ccc(O)c(O)c2)CC/C1=C\c1ccc(O)c(O)c1`, for which the CC50 was found to be 17 µM in test [1] and 15 µM in test [4]. Also, the half-maximal inhibitory concentration (IC50) in test [2] (read-out: IC50) was found to be 1 µM. This compound displayed a Fold increase in test [3] of 4.

Take `O=C1C(=Cc2ccc(O)c(O)c2)C(=O)c2ccccc21`: the figures for the cytotoxic concentration (CC50) in test [1] and in test [4] were 50 µM and 32 µM, respectively. In test [2] (read-out: IC50), the half-maximal inhibitory concentration (IC50) was 3 µM. In addition, the Fold increase in test [3] worked out at 2.

Turning to `O=C1/C(=C/c2ccc(O)c(O)c2)COC/C1=C\c1ccc(O)c(O)c1`, the CC50 in test [1] came out at 15 µM; in test [4] it was 10 µM. Moreover, the IC50 in test [2] (read-out: IC50) was 0.2 µM. Besides, the Fold increase in test [3] worked out at 0.9.

As for `O=C(/C=C/c1ccc(O)cc1)/C=C/c1ccc(O)cc1`, the CC50 in test [1] worked out at 7.4 µM; in test [4], 1.6 µM. Also, the IC50 in test [2] (read-out: IC50) was greater than 100 µM. The compound further had a Fold increase in test [3] of 1.1.
